From ChEMBL document CHEMBL1151937, “Synthesis and evaluation of an acyl-chain unsaturated analog of the Th2 biasing, immunostimulatory glycolipid, OCH” (Bioorg Med Chem Lett, 2009)
The source made the active and inactive calls. No cut-off for these calls is given here.

What was measured:
Assay type in all cases: functional, cell-based
[1] = system: iNKT; test: Stimulation of human iNKT cell proliferation
[2] = system: Splenocyte; test: Stimulation of mouse splenocyte proliferation by [3H]thymidine after 48 hrs by incorporation assay
In short: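 Mouse splenocytes exposed to lipid at varying concentrations; proliferation read out as tritiated thymidine incorporation. Values are means of duplicate wells.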

[3] = system: Splenocyte; test: Stimulation of IFN-gamma production in C57BL/6 mouse splenocytes after 48 hrs by ELISA
In short: (§1)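 C57BL/6 mouse splenocytes cultured 48 h with lipid over a range of concentrations; IL-4 and IFNγ measured in culture supernatants by standard sandwich ELISA. Values are means of duplicate wells.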

[4] = system: Splenocyte; test: Stimulation of IL4 production in C57BL/6 mouse splenocytes after 48 hrs by ELISA; in short: as §1

Compound | Activity [1] | Activity [2] | Activity [3] | Activity [4]
CCCCCCCCCCCCCCCCCCCCCCCC(=O)N[C@@H](CO[C@H]1O[C@H](CO)[C@H](O)[C@H](O)[C@H]1O)[C@H](O)[C@H](O)CCCCC | Active | Active | – | –
CCCCCCCCCCCCCCCCCCCC(=O)N[C@@H](CO[C@H]1O[C@H](CO)[C@H](O)[C@H](O)[C@H]1O)[C@H](O)CCCCCC | inactive | Active | inactive | inactive
CCCCCCCCCCCCCCCCCCCC(=O)N[C@@H](CO[C@H]1O[C@H](CO)[C@H](O)[C@H](O)[C@H]1O)[C@H](O)[C@H](O)CCCCC | inactive | Active | inactive | inactive
CCCCC/C=C\C/C=C\CCCCCCCCCC(=O)N[C@@H](CO[C@H]1O[C@H](CO)[C@H](O)[C@H](O)[C@H]1O)[C@H](O)[C@H](O)CCCCCCCCCCCCCC | Active | Active | – | –
CCCCC/C=C\C/C=C\CCCCCCCCCC(=O)N[C@@H](CO[C@H]1O[C@H](CO)[C@H](O)[C@H](O)[C@H]1O)[C@H](O)CCCCCC | inactive | Active | Active | Active
